Entries after “also recorded” stand apart in the source; their conditions may differ.
Experiments:
hERG = hERG (Homo sapiens, UniProt Q12809); assay: hERG electrophysiology; type: cell-based
[1] = system: S. typhimurium strains TA98, TA100, TA1535, TA1537; assay: bacterial reverse mutation test; type: cell-based
Procedure, shortened: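 GLP plate-incorporation Ames test per OECD 471 with S. typhimurium TA98, TA100, TA1535, TA1537 and E. coli WP2 uvrA, ± Aroclor 1254-induced male rat liver S9. An initial toxicity-mutation phase (1.5–5000 μg/plate) set the range for the confirmatory assay at 100, 333, 1000, 3333 and 5000 μg/plate. Negative and positive controls were included. Toxicity and precipitate were noted.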

[2] = single-dose pharmacokinetics and oral bioavailability; type: in vivo, Sprague-Dawley rats; conditions: for clearance: CL, S2218 iv 1 mg/kg bw
[3] = toxicokinetics in 13-week dietary study; type: in vivo, Sprague-Dawley rats
CYP3A4 = CYP3A4 (Homo sapiens, UniProt P08684); assay: CYP inhibition, spectrofluorimetric; type: biochemical; conditions: recombinant human CYP3A4 expressed in insect Sf9 cells
Procedure, shortened: (§1)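 Inhibition was assayed with recombinant human CYP isoforms expressed in insect Sf9 cells. Turnover of spectrofluorimetric substrates was read by fluorescence. Test compound was tested at a single concentration of 10 μM.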

CYP1A2 = target: T1, CYP1A2 (Homo sapiens, UniProt P05177); assay: CYP inhibition, spectrofluorimetric; type: biochemical; conditions: recombinant human CYP1A2 expressed in insect Sf9 cells
T1 sequence (P05177 1-516): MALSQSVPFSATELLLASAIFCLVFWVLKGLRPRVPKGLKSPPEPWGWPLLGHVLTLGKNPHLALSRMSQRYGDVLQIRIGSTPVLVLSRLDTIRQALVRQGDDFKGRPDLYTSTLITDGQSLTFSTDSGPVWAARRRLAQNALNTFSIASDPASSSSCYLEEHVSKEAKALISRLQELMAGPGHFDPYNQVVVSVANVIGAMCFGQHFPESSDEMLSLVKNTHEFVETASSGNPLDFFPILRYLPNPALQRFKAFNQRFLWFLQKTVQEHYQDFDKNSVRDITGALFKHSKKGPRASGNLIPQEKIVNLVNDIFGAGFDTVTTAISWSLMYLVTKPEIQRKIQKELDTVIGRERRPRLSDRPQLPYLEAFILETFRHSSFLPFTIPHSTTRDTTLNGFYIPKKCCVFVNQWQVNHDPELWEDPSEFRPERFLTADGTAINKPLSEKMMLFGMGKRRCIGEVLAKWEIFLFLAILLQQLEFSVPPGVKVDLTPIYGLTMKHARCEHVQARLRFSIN
Procedure, shortened: as §1

CYP2D6 = CYP2D6 (Homo sapiens, UniProt P10635); assay: CYP inhibition, spectrofluorimetric; type: biochemical; conditions: recombinant human CYP2D6 expressed in insect Sf9 cells
Procedure, shortened: as §1

solubility / dissolution = type: physicochemical; conditions: S8069 at 10 mg/mL; S2218 at all dose levels
[4] = cited from earlier work
[5] = cited from earlier work; remark: listed apart in the source
[6] = female, Sprague-Dawley, rat, plasma, iv, 1 mg/kg
[7] = female, Sprague-Dawley, rat, plasma, po, 10 mg/kg
[8] = female, Sprague-Dawley, rat, plasma, po, 30 mg/kg
[9] = female, Sprague-Dawley, rat, plasma, po, 100 mg/kg
[10] = male, Sprague-Dawley, rat, plasma, iv, 1 mg/kg
[11] = male, Sprague-Dawley, rat, plasma, po, 10 mg/kg
[12] = male, Sprague-Dawley, rat, plasma, po, 30 mg/kg
[13] = male, Sprague-Dawley, rat, plasma, po, 100 mg/kg

Sequence of hERG (Q12809 whole entry): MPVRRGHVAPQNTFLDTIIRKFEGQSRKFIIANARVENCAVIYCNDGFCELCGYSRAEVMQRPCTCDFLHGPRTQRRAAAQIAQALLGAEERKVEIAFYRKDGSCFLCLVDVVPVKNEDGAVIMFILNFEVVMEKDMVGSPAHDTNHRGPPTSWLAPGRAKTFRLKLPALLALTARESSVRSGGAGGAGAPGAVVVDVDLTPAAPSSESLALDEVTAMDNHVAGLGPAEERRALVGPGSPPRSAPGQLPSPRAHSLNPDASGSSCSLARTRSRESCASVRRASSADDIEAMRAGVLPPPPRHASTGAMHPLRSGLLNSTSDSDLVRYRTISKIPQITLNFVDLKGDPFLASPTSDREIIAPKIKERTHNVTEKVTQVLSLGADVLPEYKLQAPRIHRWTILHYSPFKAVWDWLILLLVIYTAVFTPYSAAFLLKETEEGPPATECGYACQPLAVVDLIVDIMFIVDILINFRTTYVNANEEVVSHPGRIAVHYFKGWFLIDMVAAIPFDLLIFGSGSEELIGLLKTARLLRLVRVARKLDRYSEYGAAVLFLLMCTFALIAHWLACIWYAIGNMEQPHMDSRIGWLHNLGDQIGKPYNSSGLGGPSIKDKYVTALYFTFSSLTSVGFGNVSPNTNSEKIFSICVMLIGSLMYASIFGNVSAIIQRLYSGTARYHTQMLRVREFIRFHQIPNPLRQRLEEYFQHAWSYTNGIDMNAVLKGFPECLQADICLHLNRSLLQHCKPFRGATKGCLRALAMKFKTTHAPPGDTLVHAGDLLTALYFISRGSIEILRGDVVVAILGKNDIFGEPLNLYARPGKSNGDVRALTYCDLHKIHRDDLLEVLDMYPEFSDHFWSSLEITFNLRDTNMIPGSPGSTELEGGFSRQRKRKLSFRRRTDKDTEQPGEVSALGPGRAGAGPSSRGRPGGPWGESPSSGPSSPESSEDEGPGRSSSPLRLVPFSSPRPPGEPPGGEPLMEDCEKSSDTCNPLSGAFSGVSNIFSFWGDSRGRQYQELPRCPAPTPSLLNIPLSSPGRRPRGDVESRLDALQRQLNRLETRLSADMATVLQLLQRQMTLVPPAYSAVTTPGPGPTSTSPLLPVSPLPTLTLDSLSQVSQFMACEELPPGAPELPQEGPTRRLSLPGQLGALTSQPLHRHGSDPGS
Sequence of CYP2D6 (P10635 whole entry): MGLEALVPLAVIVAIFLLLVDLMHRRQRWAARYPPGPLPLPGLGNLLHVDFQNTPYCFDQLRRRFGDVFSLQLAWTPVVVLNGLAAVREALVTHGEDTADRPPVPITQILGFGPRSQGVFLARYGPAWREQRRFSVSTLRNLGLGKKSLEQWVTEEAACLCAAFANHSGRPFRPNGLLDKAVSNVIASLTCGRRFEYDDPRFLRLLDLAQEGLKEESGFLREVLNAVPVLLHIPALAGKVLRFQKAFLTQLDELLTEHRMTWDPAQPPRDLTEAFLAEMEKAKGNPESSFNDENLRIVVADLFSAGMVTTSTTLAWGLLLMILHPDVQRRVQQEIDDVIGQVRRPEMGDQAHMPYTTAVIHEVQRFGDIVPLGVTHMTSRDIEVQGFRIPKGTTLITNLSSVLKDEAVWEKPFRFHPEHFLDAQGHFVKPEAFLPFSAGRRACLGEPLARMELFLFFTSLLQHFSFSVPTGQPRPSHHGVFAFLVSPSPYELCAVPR
Sequence of CYP3A4 (P08684 whole entry, canonical isoform): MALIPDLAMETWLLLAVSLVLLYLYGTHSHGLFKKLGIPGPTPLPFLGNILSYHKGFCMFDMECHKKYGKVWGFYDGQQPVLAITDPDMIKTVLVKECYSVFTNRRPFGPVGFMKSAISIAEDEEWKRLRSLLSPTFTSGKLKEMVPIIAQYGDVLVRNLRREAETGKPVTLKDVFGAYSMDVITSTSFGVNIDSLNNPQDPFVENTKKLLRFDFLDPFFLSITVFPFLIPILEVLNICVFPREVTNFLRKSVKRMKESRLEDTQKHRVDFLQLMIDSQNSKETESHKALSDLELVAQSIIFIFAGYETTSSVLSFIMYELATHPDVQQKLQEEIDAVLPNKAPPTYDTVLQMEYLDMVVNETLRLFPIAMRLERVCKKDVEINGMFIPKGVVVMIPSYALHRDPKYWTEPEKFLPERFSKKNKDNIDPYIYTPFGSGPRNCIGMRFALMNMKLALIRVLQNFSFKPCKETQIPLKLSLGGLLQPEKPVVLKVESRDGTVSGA

## Cc1cc(C(=O)NC(C)(C)COc2cccc3c2C(N)=NS(=O)(=O)N3)cc(C)n1 [S2218, N-(1-((4-amino-2,2-dioxido-1H-benzo[c][1,2,6]thiadiazin-5-yl)oxy)-2-methylpropan-2-yl)-2,6-dimethylisonicotinamide]
hERG
  inhibition at 10 μM: < 10%
[1]; 100–5000 μg/plate, plate incorporation, ±S9
  Reverse mutation (in vitro), result: not found to be mutagenic; also recorded: Negative
[1]; all tester strains, ±S9, up to 5000 μg per plate
  cytotoxicity (background lawn / revertant colonies): No cytotoxicity
[1]; confirmatory mutagenicity assay
  concentration at which precipitate was observed: ≥ 3333 μg per plate
[1]; initial toxicity-mutation assay
  concentration at which precipitate was observed: 5000 μg per plate
[2]; IV 1 mg/kg
  female/male ratio of mean AUClast: 0.88
  female/male ratio of mean Cmax: 1.06
[2]; S2218 oral gavage 10 mg/kg bw, M, 10 mg/kg
  t1/2: 45.8 ± 4.38 min
[2]; both, Sprague-Dawley, rat, plasma, po, %F, both test articles, male and female rats, all doses
  bioavailability: 0.14 to 0.77%
[2]; [6]
  AUC(0-t): 0.44 ± 0.0571 µg·h/mL
  Cmax: 3.15 ± 0.399 µg/mL
  Tmax: 1.98 min
  Vd: 0.575 L/kg
[2]; female, Sprague-Dawley, rat, plasma, iv, 1 mg/kg, F
  clearance: 2.3 L/h/kg
[2]; female, Sprague-Dawley, rat, plasma, iv, 1 mg/kg, t1/2, S2218 iv 1 mg/kg bw, F
  half-life: 10.4 ± 0.24 min
[2]; [7]
  AUC(0-t): 0.0191 ± 0.0105 µg·h/mL
  Cmax: 0.0221 ± 0.00855 µg/mL
  Tmax: 18.8 ± 7.5 min
[2]; [8]
  AUC(0-t): 0.0377 ± 0.014 µg·h/mL
  Cmax: 0.0368 ± 0.0148 µg/mL
  Tmax: 18.8 ± 7.5 min
[2]; [9]
  AUC(0-t): 0.0659 ± 0.0346 µg·h/mL
  Cmax: 0.0387 ± 0.0204 µg/mL
  Tmax: 15 min
[2]; female, Sprague-Dawley, rat, plasma, po, mean t1/2 of S2218 in plasma, oral dose of S2218 or S8069, female rats
  half-life: 45 to 75 min
[2]; iv, F
  CL as % of hepatic blood flow: 69.6%
  Vss as % of total body water volume: 86.1%
[2]; iv, M
  CL as % of hepatic blood flow: 60.9%
  Vss as % of total body water volume: 80.2%
[2]; [10]
  AUC(0-t): 0.5 ± 0.0479 µg·h/mL
  Cmax: 2.98 ± 0.291 µg/mL
  Tmax: 1.98 min
  Vd: 0.536 L/kg
[2]; male, Sprague-Dawley, rat, plasma, iv, 1 mg/kg, M
  clearance: 2.01 L/h/kg
[2]; male, Sprague-Dawley, rat, plasma, iv, 1 mg/kg, t1/2, S2218 iv 1 mg/kg bw, M
  half-life: 11.1 ± 1.56 min
[2]; [11]
  AUC(0-t): 0.0181 ± 0.00484 µg·h/mL
  Cmax: 0.0168 ± 0.00603 µg/mL
  Tmax: 18.8 ± 7.5 min
[2]; [12]
  AUC(0-t): 0.0332 ± 0.0207 µg·h/mL
  Cmax: 0.0312 ± 0.0146 µg/mL
  Tmax: 22.5 ± 8.64 min
[2]; [13]
  AUC(0-t): 0.0966 ± 0.0314 µg·h/mL
  Cmax: 0.0763 ± 0.0288 µg/mL
  Tmax: 20 ± 8.64 min
[2]; male, Sprague-Dawley, rat, plasma, po, mean t1/2 of S2218 in plasma, oral dose of S2218 or S8069, male rats
  half-life: 40.2 to 51.6 min
[3]; 30 mg/kg bw, M + F
  ACUM Ratio (dose-normalized AUC0-24h Day 91/Day 7): 1.88
[3]; 70 mg/kg bw, M + F
  ACUM Ratio (dose-normalized AUC0-24h Day 91/Day 7): 0.954
[3]; 140 mg/kg bw, F
  ACUM Ratio (dose-normalized AUC0-24h Day 91/Day 7): 0.768
[3]; 140 mg/kg bw, M
  ACUM Ratio (dose-normalized AUC0-24h Day 91/Day 7): 4.55
[3]; 140 mg/kg bw, M + F
  ACUM Ratio (dose-normalized AUC0-24h Day 91/Day 7): 2.30
CYP3A4
  inhibition at 10 μM: ≤ 7%
CYP1A2
  inhibition at 10 μM: ≤ 7%
CYP2D6
  inhibition at 10 μM: ≤ 7%
Solubility / dissolution
  state in 1% methylcellulose dosing formulation: formed a suspension
[4]
  water solubility at low pH vs S6973 and S617: improved water solubility at low pH
[5]
  photostability to UV light vs S6973 and S617: significantly improved photostability

— PMC5615155 (Toxicology Reports, 2017)
